For data set [1], the target named is T1, Tissue alpha-L-fucosidase (Homo sapiens, UniProt P04066).
T1 sequence (P04066 whole entry): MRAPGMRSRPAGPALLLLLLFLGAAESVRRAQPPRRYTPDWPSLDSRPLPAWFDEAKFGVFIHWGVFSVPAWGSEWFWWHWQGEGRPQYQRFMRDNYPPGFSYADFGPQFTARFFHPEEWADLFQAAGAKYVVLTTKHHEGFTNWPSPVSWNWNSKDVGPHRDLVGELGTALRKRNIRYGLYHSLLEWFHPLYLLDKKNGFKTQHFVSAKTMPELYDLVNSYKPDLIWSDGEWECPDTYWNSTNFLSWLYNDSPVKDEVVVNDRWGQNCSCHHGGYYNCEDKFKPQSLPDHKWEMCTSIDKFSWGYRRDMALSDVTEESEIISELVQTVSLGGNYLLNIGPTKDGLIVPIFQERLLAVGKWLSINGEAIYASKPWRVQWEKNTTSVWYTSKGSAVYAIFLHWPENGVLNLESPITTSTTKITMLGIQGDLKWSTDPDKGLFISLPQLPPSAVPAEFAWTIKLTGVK
The data set can be described thus: Inhibition of human placenta alpha fucosidase at pH 6.8. The method in brief: (§1)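 Nitrophenyl glycoside substrate hydrolysis in 0.1 M sodium phosphate, pH 6.8, 25 °C. Seven cuvettes hold a fixed inhibitor concentration and seven hold none, each across varying substrate levels. The reaction is started with diluted enzyme, and 4- or 2-nitrophenol release is followed at 400 nm for 2 min. Ki = [I]/(KM′/KM − 1) from KM with and without inhibitor.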

The next data set deals with Alpha-galactosidase (Coffea arabica, UniProt Q5DUH8). The data set can be described thus: Inhibition of green coffee beans alpha galactosidase at pH 6.8. The method in brief:
as §1

Data set [2] deals with T2, Tissue alpha-L-fucosidase (Bos taurus, UniProt Q2KIM0).
T2 sequence (Q2KIM0 whole entry): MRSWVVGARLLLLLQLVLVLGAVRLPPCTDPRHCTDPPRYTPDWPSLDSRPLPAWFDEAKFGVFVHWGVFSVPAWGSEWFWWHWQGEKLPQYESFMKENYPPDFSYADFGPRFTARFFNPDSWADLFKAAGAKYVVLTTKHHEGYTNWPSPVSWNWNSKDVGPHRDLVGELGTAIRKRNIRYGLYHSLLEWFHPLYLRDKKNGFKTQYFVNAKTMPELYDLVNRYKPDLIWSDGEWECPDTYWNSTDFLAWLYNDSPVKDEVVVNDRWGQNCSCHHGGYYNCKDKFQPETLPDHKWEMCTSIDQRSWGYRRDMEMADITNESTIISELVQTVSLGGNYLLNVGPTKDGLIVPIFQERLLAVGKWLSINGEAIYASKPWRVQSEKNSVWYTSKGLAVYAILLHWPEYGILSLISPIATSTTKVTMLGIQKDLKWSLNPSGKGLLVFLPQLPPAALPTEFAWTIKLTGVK
The data set can be described thus: Inhibition of bovine kidney alpha fucosidase at pH 6.8. The method in brief: as §1

Data set [3] can be described thus: Inhibition of yeast alpha glucosidase at pH 6.8. Details: species or system Saccharomyces cerevisiae. The method in brief:
as §1

Data set [4] is described as follows: Dissociation constant, pKa of the compound. Type of data set: physicochemical.

In general, Ki refers to a measure of affinity in units of concentration, obtained from inhibition or displacement. Low readings indicate higher affinity, high ones lower affinity. The pKa is the negative logarithm of the acid dissociation constant. A lower pKa goes with a group that gives up its proton readily.

Alpha-galactosidase, sequence (Q5DUH8 whole entry): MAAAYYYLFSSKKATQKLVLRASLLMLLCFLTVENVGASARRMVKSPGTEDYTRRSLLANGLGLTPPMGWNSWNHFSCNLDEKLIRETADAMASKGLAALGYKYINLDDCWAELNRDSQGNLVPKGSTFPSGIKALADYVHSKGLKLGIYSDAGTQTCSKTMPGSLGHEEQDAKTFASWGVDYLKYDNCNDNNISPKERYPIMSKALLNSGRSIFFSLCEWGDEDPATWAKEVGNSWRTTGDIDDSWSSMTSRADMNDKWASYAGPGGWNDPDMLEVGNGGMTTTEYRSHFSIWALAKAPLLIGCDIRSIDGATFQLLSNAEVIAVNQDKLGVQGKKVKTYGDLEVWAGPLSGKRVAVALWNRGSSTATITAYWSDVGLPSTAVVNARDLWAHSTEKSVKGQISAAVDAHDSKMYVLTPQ

For `C[C@H]1NC[C@H](O)[C@@H](O)C1(F)F`, the Ki (in data set [1]; at Alpha-galactosidase; in data set [2]; in data set [3]) was more than 1000 µM each time.
On to `OC[C@H]1NC[C@@H](O)[C@@H](O)C1(F)F`, for which the pKa in data set [4] stood at 5.3.
In the case of `C[C@@H]1NC[C@@H](O)[C@H](O)C1(F)F`, the Ki in data set [1] is 250 µM; on Alpha-galactosidase, more than 1000 µM; in data set [2], 570 µM; in data set [3] it was more than 1000 µM.

The values are drawn from ChEMBL document CHEMBL1147677, “Synthesis and biological evaluation of glycosidase inhibitors: gem-difluoromethylenated nojirimycin analogues” (J Med Chem, 2006).
